# Hits are enriched below; roughly 2.7% of the tested compounds scored in any of these assays.
# SIRT5 block: inhibitors of human sirtuin-5 desuccinylase | Q9NXA8 | Purified SirT5, succinyl-peptide AMC, trypsin-coupled fluorescence | AID 652115 | inhibition, % at 15 µM | 330,000 tested, 1.1% active; in the data active = inhibition above about 15%; inconclusive = no clear call, values can overlap the other calls
# S100A4 inh HTS: inhibitors of human S100A4 binding to myosin IIA peptide; P26447; S100A4/TAMRA-MyoIIA peptide fluorescence polarization; inhibition, % at 10.7 µM; 360,000 tested, 0.14% active; AID 652163;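 active = mean inhibition of at least 70% across replicates, with every replicate also reaching that level; inconclusive = mean inhibition reaches 70% but some replicates fall short; inactive = mean inhibition below 70%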
# Target sequence (P26447 whole entry, looked up): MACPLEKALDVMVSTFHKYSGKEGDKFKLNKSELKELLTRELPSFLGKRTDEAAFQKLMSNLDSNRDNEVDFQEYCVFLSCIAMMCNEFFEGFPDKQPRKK
#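 Assay system: human S100A4 monomer with TAMRA-labelled myosin IIA peptide / Buffer or medium: Calcium-containing HEPES buffer, pH 7.2 / Reagent: TAMRA-labelled myosin IIA heavy-chain peptide probe, 5 nM / Compound: one dose per compound / Timing: polarization read 5 min after assay mix addition, stable 5–60 min / Benchmarks: neutral control DMSO, positive control TFP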
# CaV13 ICDI inh: Primary screen for inhibitors of IQ motif and Ca2+-dependent inactivation inhibitor domain binding in CACNA1D, Förster resonance energy transfer in living cells, … | HEK cells, CFP/YFP FRET ICDI-IQ, plate reader, 10 min; percent FRET-ratio fall versus neutral wells | 340,000 tested, 0.098% active | inhibition, % at 12.3 µM;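 active = mean replicate inhibition of at least 30% and at least 1% of replicates passing that level; inconclusive = only one of the two criteria is met; inactive = neither criterion is met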;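 note: 0% = median of the neutral control wells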
# AF4-AF9 inh: MLL-AF4/AF9 protein interaction inhibition; AlphaScreen, biotin-AF4 peptide binding to FLAG-AF9; AID 651704; inhibition, % at 10 µM; 350,000 tested, 0.47% active; P42568;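 active = every replicate reaching a set inhibition limit, whatever the replicate mean, cut at about 25% in these data; inconclusive = mean inhibition reaches that limit but some replicates miss it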;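 note: 0% = plate neutral control median and 100% = total signal loss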
# Target sequence (P42568 whole entry, looked up): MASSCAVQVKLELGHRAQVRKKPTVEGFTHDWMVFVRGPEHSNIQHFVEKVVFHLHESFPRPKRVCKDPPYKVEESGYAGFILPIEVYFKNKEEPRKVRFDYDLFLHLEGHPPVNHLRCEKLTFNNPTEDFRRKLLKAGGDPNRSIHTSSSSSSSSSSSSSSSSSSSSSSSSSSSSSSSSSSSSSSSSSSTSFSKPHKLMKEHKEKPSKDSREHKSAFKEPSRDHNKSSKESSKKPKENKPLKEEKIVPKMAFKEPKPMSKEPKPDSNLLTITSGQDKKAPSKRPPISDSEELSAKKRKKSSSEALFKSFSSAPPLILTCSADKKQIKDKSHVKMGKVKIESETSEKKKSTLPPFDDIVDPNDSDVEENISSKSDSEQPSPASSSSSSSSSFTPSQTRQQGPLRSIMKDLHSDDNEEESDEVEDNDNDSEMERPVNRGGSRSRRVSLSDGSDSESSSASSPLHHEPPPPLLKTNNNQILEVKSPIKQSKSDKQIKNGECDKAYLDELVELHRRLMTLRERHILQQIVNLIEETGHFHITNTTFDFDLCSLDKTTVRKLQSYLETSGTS
# DENV2 CPE: DENV2-induced cell death inhibition; DENV2-infected cells, cytopathic effect rescue, plate reader; CPE inhibition, % at 9.99 µM; 350,000 tested, 1.7% active; AID 651640; in the data active = CPE inhibition above about 20%, passing the limit was not always enough; inconclusive = no clear call, values can overlap the other calls; tested in BHK-21 cells;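 note: 0% = median of neutral control wells and 100% = median of positive control wells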
# Starred values were filed as active, the others as inactive; ? = inconclusive; . = not tested or not shown; ! = not active in a repeat.
SMILES,SIRT5 block,S100A4 inh HTS,CaV13 ICDI inh,AF4-AF9 inh,DENV2 CPE
CC(C)C#Cc1ccc([C@@H]2[C@H]3CN(C(=O)NC4CCCCC4)CC(=O)N3[C@H]2CO)cc1,-4,-3,.,1,3
COc1ccc(S(=O)(=O)N(C)C[C@@H]2Oc3c(NC(=O)C4CCOCC4)cccc3C(=O)N([C@@H](C)CO)C[C@@H]2C)cc1,-1,3,.,-5,9
Cc1ccc(S(=O)(=O)N(C)C[C@@H]2Oc3ccc(NC(=O)CCC(F)(F)F)cc3C(=O)N([C@H](C)CO)C[C@@H]2C)cc1,12,3,.,0,47*
COc1ccc(NC(=O)N(C)C[C@@H]2OCCCC[C@@H](C)Oc3ccc(NC(=O)Nc4ccccc4)cc3C(=O)N([C@H](C)CO)C[C@@H]2C)cc1,4,-2,.,-4,39*
CO[C@@H]1CN(C)C(=O)c2ccc(NC(=O)Nc3ccccc3)cc2OC[C@H](C)N(C(=O)Nc2c(C)noc2C)C[C@H]1C,-2,-5,.,1,1
CNc1nc(N)c([N+](=O)[O-])c(NCc2ccccc2)n1,-2,0,-2,3,76*
C[C@@H]1CN([C@@H](C)CO)C(=O)c2cccc(NC(=O)Nc3ccc(F)cc3)c2O[C@H]1CN(C)C(=O)Nc1cccc2ccccc12,-5,9,.,1,0
C[C@@H]1CCCCO[C@H](CN(C)S(=O)(=O)c2ccccc2)[C@@H](C)CN([C@@H](C)CO)C(=O)c2cc(NS(=O)(=O)c3cn(C)cn3)ccc2O1,-1,4,.,-1,-1
C[C@@H]1CN([C@@H](C)CO)C(=O)c2cc(NC(=O)Nc3ccc(F)cc3)ccc2O[C@@H]1CN(C)S(=O)(=O)c1ccc(Cl)cc1,19*,-3,.,0,-6
COc1ccccc1-c1ccc2c(c1)O[C@H](CN(C)CC1CCOCC1)[C@H](C)CN([C@@H](C)CO)S2(=O)=O,0,-8,.,1,2
CCc1noc(C)c1C(=O)Nc1nc(-c2cccs2)cs1,15*,-7,-2,-1,-6
C[C@@H]1CCCCO[C@H](CN(C)Cc2ccc(C(F)(F)F)cc2)[C@@H](C)CN([C@@H](C)CO)C(=O)c2cc(NC(=O)CCC(F)(F)F)ccc2O1,3,-8,.,1,21*
CC(C)C(=O)Nc1ccc2c(c1)C(=O)N(C)[C@@H]1CC[C@@H](CC(=O)N[C@@H](C)c3ccccc3)O[C@@H]1CO2,.,.,.,.,0
O=S1(=O)CCO[C@H]2Cc3ccccc3[C@H]2N1Cc1ccc(Cl)cc1,.,-1,-5,-1,85*
Cc1noc(C)c1NC(=O)Nc1ccc2c(c1)C(=O)N([C@@H](C)CO)C[C@H](C)[C@@H](CN(C)Cc1ccc3c(c1)OCO3)OCCCC[C@@H](C)O2,.,.,.,.,-7
C[C@@H]1CCCCO[C@H](CN(C)S(=O)(=O)c2ccc(Cl)cc2)[C@H](C)CN([C@@H](C)CO)C(=O)c2cc(N(C)C)ccc2O1,21*,0,.,13,-10
CN(C)CCCCCCNC(=O)[C@@H]1C[C@@H]2C(=O)N3CCC[C@H]3C(=O)N2[C@@H]1c1ccc(O)cc1,6,?,.,29*,-4
COC(=O)CC1=C(c2ccc([N+](=O)[O-])cc2)CCC1=O,16*,-14,-4,-2,?
O=C(O)[C@H]1[C@H](CO)[C@H]2Cn3c(ccc(C4=CCCCC4)c3=O)[C@H]2N1C(=O)c1ccccc1F,.,.,.,-1,.
O=C(c1cccnc1)N1CC(=O)N2[C@H](C1)[C@H](c1ccc(-c3cccnc3)cc1)[C@@H]2CO,-3,-8,.,32*,8
N#C[C@H]1[C@@H](c2ccc(-c3cccc(F)c3)cc2)[C@H](CO)N1c1nc(-c2ccccc2)cs1,4,-12,.,1,-7
O=C(NCCc1ccccc1)C1CCN(C2CCN(C(=O)CC3=CCCCC3)CC2)CC1,0,-1,-3,-8,.
C[C@H]1CN([C@@H](C)CO)C(=O)CCCn2cc(nn2)CO[C@@H]1CN(C)Cc1cccc(C(=O)O)c1,-1,2,.,-19,24*
NCC[C@@H]1CC[C@@H](NC(=O)CCN2CCCCC2)[C@H](CO)O1,-2,-7,.,19,3
CN1CCN(CCCNCc2cn(CCC#N)c3ccccc23)CC1,-5,5,-4,25*,?
SMILES,SIRT5 block,S100A4 inh HTS,CaV13 ICDI inh,AF4-AF9 inh,DENV2 CPE
CCCC(=O)Nc1ccc2c(c1)C(=O)N(C)C[C@H](OC)[C@H](C)CN(Cc1nccs1)[C@@H](C)CO2,1,1,.,0,0
CN(C)CCNC(=O)c1cccc(-c2cnc3c(NC=O)cc(/C=C/c4ccccc4)cn23)c1,0,-9,-4,34*,2
C=CCN1C(=O)[C@]2(O[C@H](CCO)[C@@H]([Si](C)(C)c3ccc(OC)cc3)[C@@H]2C)c2cc(I)ccc21,13,9,.,2,0
C[C@@H]1CN([C@@H](C)CO)C(=O)Cc2cc(NC(=O)c3ccncc3)ccc2O[C@H]1CN(C)C(=O)Nc1ccc2c(c1)OCO2,4,-3,.,-3,5
Cc1ccc(NC(=S)NNc2ccc([N+](=O)[O-])cc2S(=O)(=O)Nc2ccccc2C(=O)O)cc1C,.,.,-6,.,.
CN1C[C@@H]2[C@@H]3C(=O)N(Cc4ccccc4)C(=O)[C@@H]3[C@](C)(C1=O)N2C(=O)c1ccc(C(F)(F)F)cc1,-4,1,-10,-1,12
Cc1noc(C)c1NC(=O)N(C)C[C@H]1OCCCC[C@H](C)Oc2ccc(NS(=O)(=O)c3cccs3)cc2C(=O)N([C@@H](C)CO)C[C@H]1C,0,0,.,-3,-5
C#CCOCCOCCOCCNc1nc(N2CCN(C(=O)[C@H]([C@@H](C)CC)n3cc([C@@H](N)Cc4ccc(O)cc4)nn3)CC2)nc(N2CCN(C(=O)[C@H]([C@@H](C)CC)n3cc([C@@H](N)Cc4ccc(O)cc4)nn3)CC2)n1,.,12,-5,14,-15
COc1cccc(CNC(=O)[C@H]2[C@H](CO)[C@H]3Cn4c(ccc(-c5ccncc5)c4=O)[C@H]3N2C)c1,-1,-2,.,1,138*
CC1CN(c2ccc([N+](=O)[O-])c(NCCOc3ccccc3)c2)CC(C)N1 (configuration not stated),-3,0,-20,7,-5
O=C(NCc1cccc(F)c1)[C@@H]1[C@@H](CO)[C@@H]2Cn3c(cccc3=O)[C@H]1N2C(=O)c1cnccn1,5,7,.,-1,82*
CCC(C(=O)Nc1c(C)cccc1C)n1c(-c2ccc(=O)[nH]c2)nc2ccccc21 (configuration not stated),.,0,-8,4,33*
CN(C)CC(=O)N1[C@@H]2Cn3c(ccc(-c4ccccc4)c3=O)[C@H]1[C@@H](C(=O)N1CCCCC1)[C@@H]2CO,-24,0,.,-3,6
C[C@@H]1CN([C@H](C)CO)C(=O)c2cccc(N(C)C)c2O[C@@H]1CN(C)C(=O)Nc1ccc2c(c1)OCO2,9,8,.,-2,27*
CCOC(=O)N1CCN(C2=NC3(CCCCC3)C(C#N)C(=O)N2)CC1 (configuration not stated),.,.,-6,.,.
OC[C@@H]1[C@H](c2ccc(-c3ccc(F)cc3)cc2)[C@H]2CN(Cc3ccccn3)CCCCN12,-8,-13,.,7,33*
C[C@H](CO)N1C[C@H](C)[C@@H](CN(C)Cc2ccc(C(=O)O)cc2)Oc2c(NC(=O)Nc3ccccc3)cccc2C1=O,2,15,.,-1,30*
Nc1sc(Cc2ccccc2)cc1C(=O)c1c(-c2ccccc2)[nH]c2ccccc12,0,-5,-8,1,84*
COc1cccc(-c2ccc3c(c2)O[C@H](CN(C)C(=O)C2CCC2)[C@H](C)CN([C@@H](C)CO)S3(=O)=O)c1,2,-5,.,1,-8

# Screening data deposited in PubChem by Broad Institute.
